Compound activity from PubChem BioAssay.
Kir21 block: Kir2.1 (mouse) channel inhibition; P35561; HEK293-Kir2.1, FluxOR thallium flux fluorescence; active compounds read low; B-score at 10 µM; hit rate 0.85% among 310,000;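 active = fluorescence ratio B-score at or below minus 3 SD of library scores, with starting-brightness B-score within 2 SD, cut at about -4.2 in these data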;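 note: channel flux triggered by added potassium and thallium sulfate stimulus; B-score of peak minus minimum fluorescence over baseline after thallium stimulus; more negative B-score means stronger Kir2.1 block with less thallium influx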
TMEM16A act: mouse TMEM16A channel activation, primary screen | hit rate 0.3% among 340,000 | HEK293 TMEM16A/YFP-H148Q/I152L, iodide quench fluorescence; active compounds read low | AID 623877 | B-score at 10 µM | Q8BHY3;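 active = fluorescence-ratio B-score plate-corrected deviation score at least 3 library SD below zero, with starting fluorescence score within 5 deviations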;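 note: channel opened by trigger with iodide after compound preincubation; score built on the fluorescence ratio of max minus min over baseline; more negative score means more quench and so TMEM16A activation or potentiation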
SR-BI DiI inh: inhibitors of mouse SR-BI mediated HDL lipid uptake; ldlA[mSR-BI] CHO cells, DiI-HDL uptake fluorescence, 3 h; inhibition, % at 12.5 µM; hit rate 0.96% among 320,000; AID 488896;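 active = mean replicate inhibition of at least 70% and a set share of replicates each scoring 70 or more; inconclusive = meets just one of the two criteria; inactive = fails both criteria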;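 note: 0% = median of neutral control wells and 100% = median of positive control wells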
Target sequence (Q61009 whole entry, looked up): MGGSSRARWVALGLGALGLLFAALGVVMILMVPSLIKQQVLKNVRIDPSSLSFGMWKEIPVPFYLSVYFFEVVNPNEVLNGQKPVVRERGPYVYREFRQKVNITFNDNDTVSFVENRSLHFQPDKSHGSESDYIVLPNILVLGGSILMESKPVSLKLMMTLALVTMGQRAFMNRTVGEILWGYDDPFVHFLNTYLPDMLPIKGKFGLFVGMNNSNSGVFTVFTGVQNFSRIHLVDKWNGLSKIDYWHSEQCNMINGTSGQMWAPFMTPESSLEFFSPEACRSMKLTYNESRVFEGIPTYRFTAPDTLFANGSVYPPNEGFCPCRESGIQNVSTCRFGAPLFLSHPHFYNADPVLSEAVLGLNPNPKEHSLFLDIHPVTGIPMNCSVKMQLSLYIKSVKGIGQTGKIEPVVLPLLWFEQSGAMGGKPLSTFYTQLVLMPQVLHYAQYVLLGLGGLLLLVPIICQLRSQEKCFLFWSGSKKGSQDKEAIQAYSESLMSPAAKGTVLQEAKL
FID counter: displaces DNA intercalator in HCV helicase counter-screen | DNA fluorescent intercalator displacement, fluorescence | inhibition, % at 7.9 µM | AID 1845 | hit rate 0.17% among 290,000; in the data active = inhibition above about 37%;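 note: 0% = vehicle and 100% = reference compound; higher means more ethidium bromide displaced from hairpin DNA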
SR-BI DiI-HDL act: activators of SR-BI mediated HDL lipid uptake; CHO ldlA[mSR-BI] cells, DiI-HDL uptake fluorescence, 3 h; 100 = double the neutral-control signal; activation, % at 12.5 µM; hit rate 0.096% among 320,000;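 active = mean replicate activation of at least 60% and every replicate at or above 60%; inconclusive = mean or all-replicate condition met, but not both; inactive = mean below 60% and not all replicates reaching 60%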;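 note: 0% = median plate neutral-control signal and 100% = twice that signal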
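Assay system: CHO ldlA[mSR-BI] cells, LDL receptor-null, SR-BI overexpressing; medium: Ham's F12 with 0.5% BSA, HEPES 25 mM, pH 7.4; also added: DiI-HDL 10 µg/mL; timing: 3 h uptake period with compound, 37 °C; signal: DiI fluorescence, bottom read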
ANO1 block: blocks the mouse calcium-activated chloride channel TMEM16A. HEK293 TMEM16A/YFP iodide influx fluorescence, ionomycin. normalized B-score (activity score, 25-100; higher = stronger inhibition) at 10 µM. hit rate 1.2% among 310,000. AID 588511;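 active = ratio plate-corrected score three or more library SD toward inhibition, starting fluorescence score within five deviations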;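 note: score derived from kinetic fluorescence span divided by baseline fluorescence per well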
Starred values were filed as active, the others as inactive; i = inactive; ? = inconclusive; / = no result given. Shown are actives, neighbours in structure and some others; about 3% of the full set was active somewhere.

SMILES	Kir21 block	TMEM16A act	SR-BI DiI inh	FID counter	SR-BI DiI-HDL act	ANO1 block
Cc1ccc(OCc2cccc(S(=O)(=O)N(C)C)c2)c([N+](=O)[O-])n1	-2.7	i	3	-4	-3	i
C#CCOCCOCCOCCNc1nc(N2CCN(C(=O)CCCCCCCCCCNC(=O)[C@H](CCCCN)n3cc(C[C@@H](C)CC)nn3)CC2)nc(N2CCN(C(=O)CCCCCCCCCCNC(=O)[C@@H]([C@H](C)O)n3cc(C)nn3)CC2)n1	/	-18*	14	/	-14	i
COc1cc(/C=C(/C(=O)c2cccs2)c2nc3ccccc3[nH]2)ccc1O	-4.4*	i	-15	-5	15	i
Cc1ccc(/C=C2\SC(=S)N(CCCC(=O)Nc3ccccc3C(=O)O)C2=O)cc1	-0.08	i	3	-27	-3	i
O=C(COC(=O)Cc1c[nH]c2ccccc12)NC1CCCCC1	-7*	i	-14	-14	14	i
Cc1ccc(N2CC(C(=O)OCC(=O)c3ccc([N+](=O)[O-])cc3)CC2=O)cc1 (stereo unspecified)	0.57	i	/	-25	/	i
CC(=O)Nc1ccc(C(=O)OCC(=O)NCc2ccc3c(c2)OCO3)cc1	/	i	-9	/	9	/
CS(=O)c1nc(-c2ccc(Br)cc2)cc(-c2ccccc2)c1C#N (stereo unspecified)	-0.42	i	42	-13	-42	100*
CCC(=O)Nc1cc(SCCO)cc([N+](=O)[O-])c1	0.01	i	-4	2	4	100*
CC(=O)[C@@]1(O)CC[C@H]2[C@@H]3CCC4=CC(=O)CC[C@]4(C)[C@H]3[C@@H](O)C[C@@]21C	-0.06	i	-2	-12	16	100*
CCNS(=O)(=O)c1ccc(CCC(=O)N2CCN(Cc3ccccc3)CC2)cc1	0.05	i	-19	-6	19	i
OC(CNCCc1ccccc1)COc1ccc(OCC(O)CNCCc2ccccc2)cc1 (stereo unspecified)	-11*	i	-31	30	31	i
CC1=NN(C(N)=S)C(=O)C1N=Nc1c(Cl)cc([N+](=O)[O-])cc1Cl (stereo unspecified)	0.18	i	-8	-11	8	25*
Cc1ccc(CN(Cc2cc3cccc(C)c3[nH]c2=O)C(=S)NCCCN(C)C)cc1	-2.1	i	-24	32	24	i
O=C(NNCc1ccccc1)c1ccccn1	/	i	-11	/	11	/
C#CCOCCOCCOCCNc1nc(N2CCN(C(=O)CCCCCCCCCCNC(=O)Cn3cc(CCCCCN)nn3)CC2)nc(N2CCN(C(=O)CCCCCCCCCCNC(=O)Cn3cc(C[C@@H](C)O)nn3)CC2)n1	/	i	-2	/	2	i
COc1ccccc1C(CNC(=O)CNC(=O)c1ccccc1Cl)N1CCCC1 (stereo unspecified)	/	i	-12	/	12	/
COc1cc2c(cc1OC)C(c1ccccc1O)NCC2 (stereo unspecified)	-0.04	i	1	-1	-1	i
CCSc1nc2cc(OC)c(OC)cc2c(=O)n1CCc1ccccc1	-0.89	i	71*	-3	-71	i
COc1ccc2ccccc2c1/C=N/NC(=O)c1nnn(-c2nonc2N)c1CN(C)C	-0.19	i	33	-12	-33	i
CC(C)C(=O)Nc1ccc(C(=O)N/N=C/c2cc(Br)cc(Br)c2O)cc1	-0.07	i	146*	1	-147	i
NC(=S)N/N=C/c1ccc(-c2ccccc2)o1	0.01	i	65	-1	-65	i
COc1ccc(Nc2cc(C)nc(N)n2)cc1	-0.8	i	2	-3	-2	i
COc1cc(/C=C2/SC(=S)N(Cc3ccccc3)C2=O)cc(Cl)c1O	-5.3	i	-13	18	13	i
CC(OC(=O)Cc1c(F)cccc1Cl)C(=O)NC1CCCCC1C (stereo unspecified)	/	i	-18	/	18	/
SMILES	Kir21 block	TMEM16A act	SR-BI DiI inh	FID counter	SR-BI DiI-HDL act	ANO1 block
O=c1[nH]c(=O)n(CCCc2ccccc2)cc1-c1ccccc1	/	i	-15	/	15	/
COc1cc(OC)c(NC(=O)CCCNC(=O)Cn2cnc3sc(C)c(C)c3c2=O)cc1Cl	0.16	i	81*	-19	-81	i
O=C1NC[C@H](Cc2ccccc2)N(CC2CCN(CC3CCCC3)CC2)C1=O	/	/	-3	/	3	/
N#C/C(=C/c1ccc(-c2ccc([N+](=O)[O-])cc2)o1)C(=O)Nc1nc(-c2cccs2)cs1	/	i	88*	/	-88	/
COc1ccccc1N1CCN(C(=O)CCNS(=O)(=O)c2cc(Br)cnc2N)CC1	1.1	i	-3	-45	3	i
CN(C(=O)c1cccc(NC(=O)Cc2ccc(NC(=O)C3CCCN(C(=O)C4CCCC4)C3)cc2)c1)C1CCCC1 (stereo unspecified)	/	/	68	/	-68	/
COCCN=C1N[C@@H](c2ccc(Br)cc2)C(C(=O)OC)=C(C)N1Cc1ccccc1	-6.8*	i	-8	20	8	i
C[C@@H]1CN([C@H](C)CO)C(=O)c2cc(NC(=O)Cc3cn(C)c4ccccc34)ccc2O[C@H]1CN(C)S(=O)(=O)c1ccc(F)cc1	/	i	73*	/	-73	/
Cn1c(N=Nc2ccc(N3CCOCC3)cc2)[n+](C)c2ccccc21	2.5	i	-27	59*	27	/
CC(C)[C@@H](NC(=O)C1CCN(C(=O)[C@@H]2CCCN2C(=O)OC(C)(C)C)CC1)C(=O)NCc1ccc(F)cc1	0.24	-24*	2	-25	-2	i
Cc1nnsc1S(=O)c1ccc(Br)cc1 (stereo unspecified)	-0.17	i	0	-5	0	i
O=C1C(=O)c2ccc(-c3ccccc3)cc2-c2ccccc21	0.78	i	92*	4	-92	i
Cc1ccc(NCC(=O)c2ccc([N+](=O)[O-])cc2)cc1	-0.07	i	44	-6	-44	i
COC(=O)[C@@H]1[C@@H](C#N)C2(c3ccccc3-c3ccccc32)N(c2ccc(Cl)cc2)N1C#N	0.6	i	/	-21	/	25*
CCn1c(SC/C=C/c2ccccc2)nnc1-c1cccs1	-7.8*	i	11	-34	-11	i
CCOC(=O)Nc1c(O)ccc2oc(C)c(-c3ccccc3)c12	-15*	i	1	-6	-1	i
Cc1[nH][nH]c(=O)c1C(c1ccc(-c2ccc(Cl)cc2Cl)o1)c1c(C)[nH][nH]c1=O	/	/	/	-7	/	/
CC(C(=O)c1ccccc1)n1c(N2CCOCC2)nc2c1c(=O)n(C)c(=O)n2C (stereo unspecified)	-0.93	i	-63	-4	63*	i
COC(=O)C1=C(Nc2ccccc2NS(=O)(=O)c2ccc(C(F)(F)F)cc2Cl)CSC1	-0.02	i	-10	-20	10	25*
O=S(=O)(c1cccc(-c2csc(-c3ccccc3)n2)c1)N1CCOCC1	0.21	i	17	-3	-17	i
COc1ccc(C(OCC(O)CNC(C)c2ccccc2)c2ccc(OC)cc2)cc1 (stereo unspecified)	-3	i	/	25	/	i
